Results from ChEMBL document CHEMBL3351971 (Bioorg Med Chem, 2014).
In brackets after ≈: the same amount, converted by molar mass. Activity calls are given as the source filed them. No cut-off for these calls is given here.

What was measured:
Leishmania infantum [1] = assay: Antileishmanial activity against axenically cultured Leishmania infantum chagasi MHOM/BR/00/1669 promastigotes assessed as inhibition of parasite growth after 24 hrs; conditions: chagasi MHOM/BR/00/1669, 24 h
[2] = Cytotoxicity against mouse RAW264.7 cells assessed as cell survival at 100 ug/ml after 48 hrs by MTT assay; assay type: cell-based; conditions: read-out: Survival
How it was run: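 RAW 264.7 cells were seeded at 4×10^4/well. Compounds were dissolved at 0.2% in ethanol and diluted in M199 medium, highest concentration 100 µg/mL. Cells were exposed for 48 h at 37 °C in humidified 5% CO2, with […] vehicle controls. Viability was read by MTT.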

Leishmania infantum [3] = assay: Antileishmanial activity against intracellular Leishmania infantum chagasi MHOM/BR/00/1669 amastigotes infected in BALB/c mouse assessed as inhibition of parasite growth in spleen at 100 mg/kg, ip once daily treated after 30 days post infection for 30 days; assay type: functional, organism-based; design: dose 100 mg/kg
How it was run: (§1)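 Male BALB/c mice, 21 days old, infected IP with 1×10^7 Ficoll-purified metacyclic promastigotes; infection confirmed by liver and spleen imprints at 35 days. Compounds given IP at 100 mg/kg once daily for 30 days, 0.5 mL injected, n = 5 per group. Controls were Glucantime (80 mg/Kg intramuscular) and water. Liver and spleen collected afterwards; amastigotes detected qualitatively by anti-Leishmania immunohistochemistry with DAB.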

Leishmania infantum [4] = assay: Antileishmanial activity against intracellular Leishmania infantum chagasi MHOM/BR/00/1669 amastigotes infected in mouse RAW264.7 cells assessed as inhibition of parasite growth after 48 hrs; assay type: functional, organism-based; conditions: chagasi MHOM/BR/00/1669, RAW264.7, 48 h
How it was run: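 RAW 264.7 macrophages (4×10^5/well, RPMI-1640 + 10% FBS) adhered for 24 h, then infected with promastigotes at 1:10 for 2 h. Non-adherent parasites rinsed off and cells held 72 h. Compounds added from ethanol stocks in six two-fold dilutions for 48 h at 37 °C, 5% CO2. Amastigotes detected by cell ELISA (saponin permeabilization, rabbit anti-Leishmania serum 1:500, peroxidase anti-rabbit, OPD, 492 nm).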

Leishmania infantum [5] = assay: Antileishmanial activity against intracellular Leishmania infantum chagasi MHOM/BR/00/1669 amastigotes infected in BALB/c mouse assessed as inhibition of parasite growth in liver at 100 mg/kg, ip once daily treated after 30 days post infection for 30 days; assay type: functional, organism-based; design: dose 100 mg/kg
How it was run: as §1

| Compound | EC50 (Leishmania infantum [1]) [µg/mL] | viability at 48 h, 100 ug/ml [2] [%] | Activity (Leishmania infantum [3]) | EC50 (Leishmania infantum [4]) [µg/mL] | Activity (Leishmania infantum [5]) |
| --- | --- | --- | --- | --- | --- |
| N=C(N)c1ccc(OCCCCCOc2ccc(C(=N)N)cc2)cc1 [PENTAMIDINE] | 5.3 (≈ 15.6 µM) | 85.6 |  |  |  |
| C=CCc1ccc(OC(=O)c2ccccc2)c(OC)c1 [EUGENYL BENZOAT] | 10.6 (≈ 39.4 µM) | 97.7 | Active | 14.9 (≈ 55.6 µM) | Active |
| C[C@@H]1[C@H](O)[C@@H](C)/C=C/C=C/C=C/C=C/C=C/C=C/C=C/[C@H](O[C@@H]2O[C@H](C)[C@@H](O)[C@H](N)[C@@H]2O)C[C@@H]2O[C@](O)(C[C@@H](O)C[C@@H](O)[C@H](O)CC[C@@H](O)C[C@@H](O)CC(=O)O[C@H]1C)C[C@H](O)[C@H]2C(=O)O [AMPHOTERICIN B] |  | 98.5 |  | 20.4 (≈ 22.1 µM) |  |
| MEGLUMINE ANTIMONATE |  |  | inactive |  |  |
| Cc1ccc(C(C)C)c(O)c1 [THYMOL] |  | 36.5 |  | 23.9 (≈ 159 µM) |  |
| Cc1ccc(C(C)C)c(OC(=O)c2ccccc2)c1 | 8.67 (≈ 34.1 µM) | 63.6 | Active | 15.1 (≈ 59.3 µM) | Active |
| CC(=O)Oc1cc(C)ccc1C(C)C | 9.07 (≈ 47.2 µM) | > 100 | inactive | 10.9 (≈ 57 µM) | Active |
| C=CCc1ccc(O)c(OC)c1 [EUGENOL] | 56.1 (≈ 342 µM) | 29 |  | 20.8 (≈ 127 µM) |  |
| C=CCc1ccc(OC(C)=O)c(OC)c1 [EUGENYL ACETATE] | 23.2 | > 100 | Active | 18.5 | Active |
